The results in this text go back to ChEMBL document CHEMBL4118110, “The identification of inhibitory compounds of Rickettsia prowazekii methionine aminopeptidase for antibacterial applications” (Bioorg Med Chem Lett, 2018).

The test is described as follows: Inhibition of Rickettsia prowazekii N-terminal His6-tagged methionine aminopeptidase 1 expressed in Escherichia coli DLB3 Rosetta cells at 10 uM using Met-AMC as substrate preincubated for 1 hr followed by 30 mins incubation after substrate addition measured after 90 mins in presence of MnCl2 by fluorescence assay relative to control. An outline of the steps: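 Recombinant R. prowazekii MetAP with Mn(II) as the metal cofactor. Met-AMC substrate; release of free AMC is followed by fluorescence (excitation 360 nm, emission 460 nm). Activity is the slope of fluorescence versus time, compared with an uninhibited control.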
As for `Cc1nc2ccccc2n1Cc1ccc(C(=O)O)o1`, the inhibition (in general, the share of the control response that was lost under treatment) is 10 to 21%. On to `O=C(O)c1cc(=O)c2ccccc2[nH]1`, for which the inhibition was 7 to 59%. To `COc1ccccc1-c1cc(C(=O)O)no1` belongs 33 to 48%; to `Oc1ccc2nc(-c3ccccn3)oc2c1`, 1 to 43%.

Turning to `Nc1n[nH]c(SCc2c(Cl)cccc2Cl)n1`, the inhibition was in the range of 5 to 17%.

With `c1ccc(-c2nc3ccccc3o2)nc1`, the inhibition was in the range of 1 to 46%.

Turning to `Oc1ccc(Br)cc1-c1nnco1`, the inhibition lay within 1 to 14%. As for `Nc1cc(-c2ccccn2)n[nH]1`, the inhibition is 1 to 45%. As to `c1ccc(-c2nc3ccccc3[nH]2)nc1`, the inhibition was in the range of 1 to 35%. Turning to `O=Cc1ccc(OCc2ccc(C(=O)O)o2)cc1`, the inhibition is 40 to 59%. As to `CC(N)c1ncc(-c2ccc(F)cc2)o1` (stereo not drawn), the inhibition is 46 to 50%. For `O=C1C(Cl)=C(N2CCCCC2)C(=O)c2ccccc21`, the inhibition fell in the range of 12 to 46%.

Take `NNC(=O)COc1cccc(Br)c1`: the inhibition lay within 1 to 45%. On to `COc1ccccc1NC(=O)CSc1nnc(C)[nH]1`, for which the inhibition lay in the range of 1 to 15%.

For `CC(=O)c1c(Nc2ccc(F)cc2)oc(C)cc1=O`, the inhibition lay within 23 to 58%. For `CCc1ccc(NC(=O)CSc2nnc[nH]2)cc1`, the inhibition was 18 to 60%. Take `O=C(Nc1ccccc1)C(=O)Nc1ccccc1`: the inhibition was in the range of 2 to 39%.

Consider `O=C(O)c1ccc(Cn2cnc3ccccc32)o1`, for which the inhibition was 9 to 23%. As to `Cc1c(C(=O)O)sc2ncn(C3CCCC3)c(=O)c12`, the inhibition is 20 to 26%. On to `Nc1cccc2c(-c3cccnc3)n[nH]c12`, for which the inhibition was 16 to 21%. In the case of `Cc1nnc(SCC(=O)c2cccc3ccccc23)[nH]1`, the inhibition was 38 to 67%. On to `S=c1nc(-c2ccccn2)cc[nH]1`, for which the inhibition was in the range of 32 to 75%.

`Cc1cc(C(=O)O)n[nH]1`: the inhibition was in the range of 34 to 42%. Consider `O=C(O)c1c(-c2ccccc2)c(-c2ccccc2)n[nH]c1=O`, for which the inhibition was in the range of 33 to 71%. Take `Cc1ccc(Sc2ccc(C(=O)O)o2)cc1`: the inhibition lay in the range of 27 to 62%. To `Nc1nnc(SCc2ccc([N+](=O)[O-])cc2)[nH]1` belongs 42 to 45%; to `Cc1cc(C)n(-c2ccc(Cl)c(C(=O)O)n2)n1`, 15 to 77%.

Consider `Sc1n[nH]c(-c2csc3c2CCCC3)n1`, for which the inhibition is 45 to 49%.

In the case of `CCc1n[nH]c(SCc2ccc([N+](=O)[O-])cc2)n1`, the inhibition is 1 to 27%.

Regarding `Cc1c(C(=O)O)sc2[nH]c(=S)[nH]c(=O)c12`, the inhibition fell in the range of 45 to 46%.

Regarding `Cc1ccc(SCc2ccc(C(=O)O)o2)cc1`, the inhibition lay within 4 to 9%. In the case of `O=C(O)c1cn(-c2ccccc2)nn1`, the inhibition fell in the range of 1 to 47%. In the case of `Cc1cc(OC(C)C(=O)NN)cc(C)c1Cl` (stereo not drawn), the inhibition is 31 to 69%. In the case of `CCc1ccc(C(=O)CSc2nnc(CC)[nH]2)cc1`, the inhibition is 9 to 47%. Then `COC(=O)c1ccc(CSc2nnc(N)[nH]2)cc1`, with 36 to 46%. With `Cc1c(C(=O)O)sc2ncn(C(C)C)c(=O)c12`, the inhibition lay within 5 to 19%. `Cc1nnc(SCC(=O)N2CCCc3ccccc32)[nH]1`: the inhibition lay within 43 to 44%. Turning to `O=C(NCc1ccccn1)c1ccc2[nH]c(=O)c(=O)[nH]c2c1`, the inhibition was 36 to 40%. Consider `C1CCc2nnc(-c3nnc4n3CCCCC4)n2CC1`, for which the inhibition is 1 to 60%. Regarding `Nc1nnc(SCC(=O)c2ccc(O)cc2O)[nH]1`, the inhibition was in the range of 2 to 19%.

As to `Cc1c(C(=O)O)sc2nc(CN(C)C)[nH]c(=O)c12`, the inhibition was in the range of 20 to 25%. On to `O=C(O)c1cc(-c2cccnc2)on1`, for which the inhibition was 29 to 33%. In the case of `Nc1n[nH]c(SCC(=O)c2cccc([N+](=O)[O-])c2)n1`, the inhibition fell in the range of 8 to 49%. Turning to `Nc1nnc(SCC(=O)OC2CCCC2)[nH]1`, the inhibition was 53 to 59%. Turning to `Nc1nnc(SCC(=O)OCCCc2ccccc2)[nH]1`, the inhibition fell in the range of 44 to 62%. With `O=C(CSc1nnc[nH]1)Nc1ccccc1`, the inhibition is 2 to 60%. With `N#Cc1ccccc1CSc1nnc(N)[nH]1`, the inhibition lay within 27 to 28%.

For `N#CC1=C(c2ccccc2)CSC(c2ccccn2)=NC1=N`, the inhibition lay within 2 to 20%. As to `Cc1nnc(CN)o1`, the inhibition is 13 to 32%. In the case of `Cc1cc(C)n2c(C(N)CC(C)C)nnc2n1` (stereo not drawn), the inhibition is 6 to 23%. As for `Cc1c(C(=O)O)sc2ncn(CC3CCCO3)c(=O)c12` (stereo not drawn), the inhibition was in the range of 10 to 24%. Then `NNC(=O)C(=O)Nc1ccccc1C(=O)O`, with 11 to 63%; and `Nc1nnc(SCCc2ccccc2)[nH]1`, with 14 to 42%; and `Cc1ccc(-c2nnc(C(C)N)o2)cc1` (stereo not drawn), with 21 to 49%.

Consider `O=C(O)c1cnc(-c2cccc(Cl)c2)o1`, for which the inhibition lay within 1 to 37%. For the molecule `Nc1nnc(SCCCOc2ccc(Cl)cc2)[nH]1`, the inhibition lay in the range of 22 to 32%. Regarding `CCOC(=O)CSc1nnc(CC)[nH]1`, the inhibition lay within 6 to 22%. Regarding `O=C(O)c1ccc(S(=O)(=O)Cl)s1`, the inhibition was in the range of 2 to 36%. To `O=C(O)c1ccc(-c2ccccc2Cl)s1` belongs 1 to 48%. As for `Cc1ccc(S(=O)(=O)Cc2ccc(C(=O)O)o2)cc1`, the inhibition was 12 to 25%.

For the molecule `O=C(O)c1cc(-c2ccccn2)nc2ccccc12`, the inhibition was 37 to 55%.

Consider `O=C(O)c1nc(C2CC2)n2ccccc12`, for which the inhibition was 40 to 68%. Then `Cc1n[nH]c(O)c1C1=NCCCCC1`, with 4 to 65%; and `O=C(CSc1nnc(-c2ccco2)[nH]1)N1CCOCC1`, with 24 to 40%. `NCc1nc(-c2ccc(F)cc2)no1`: the inhibition is 62 to 70%. With `CC(C)(Oc1ccc(Cl)cc1)C(=O)NN`, the inhibition was 42 to 46%. Regarding `COc1cccc(-c2nnc(CN)o2)c1`, the inhibition was in the range of 1 to 33%. For `Nc1n[nH]c(SCc2cccc(Br)c2)n1`, the inhibition lay in the range of 55 to 64%. For the molecule `Cc1ccc(-c2cc(C(=O)O)nn2C)cc1`, the inhibition lay within 42 to 45%. Then `O=C(O)c1ccc(S(=O)(=O)c2ccc(Cl)cc2)o1`, with 41 to 68%; and `O=C(O)c1cc(Br)c(Br)s1`, with 30 to 64%. To `O=C1CCC(c2ccccc2O)=NN1` belongs 51 to 54%.

Regarding `Cc1nc2sc(C(=O)O)c(C)c2c(=O)[nH]1`, the inhibition was 11 to 18%. To `Nc1nnc(SCCN2CCCCC2)[nH]1` belongs 1 to 34%; to `Cc1ccc(CSc2nnc(N)[nH]2)cc1`, 36%; to `COc1cccc(-c2nnc(-c3ccccc3N)[nH]2)c1`, 1 to 19%.

For the molecule `c1ccc(-c2nn[nH]n2)nc1`, the inhibition fell in the range of 44 to 56%.

For the molecule `CC(C)CCNC(=O)c1ccc2[nH]c(=O)c(=O)[nH]c2c1`, the inhibition was in the range of 49 to 54%.

With `O=C(O)c1cc([N+](=O)[O-])c(Cl)s1`, the inhibition is 7 to 63%.

`COc1ccccc1OCc1ccc(C(=O)O)o1`: the inhibition lay in the range of 6 to 17%.

As to `Cc1ccc(-c2ccc(C(=O)O)s2)cc1`, the inhibition was in the range of 4 to 18%. To `CC(=O)Nc1ccc(C(=O)CSc2nnc(C)[nH]2)cc1` belongs 1 to 39%; to `O=C(O)c1ccc(S(=O)(=O)N2CCOCC2)o1`, 8 to 67%. `COC(=O)c1ccc(CSc2nc[nH]n2)o1`: the inhibition was in the range of 30 to 59%. Turning to `Cc1cccc(CSc2nnc(N)[nH]2)c1`, the inhibition was in the range of 27 to 46%. Regarding `CCn1cnc2sc(C(=O)O)c(C)c2c1=O`, the inhibition was 7 to 47%.

`CCOC(=O)CSc1n[nH]c(-c2ccco2)n1`: the inhibition was in the range of 1 to 51%. For the molecule `CCSc1nnc([C@@H]2CCCN2)o1`, the inhibition lay in the range of 1 to 34%.

With `CCc1ccc(OCCCSc2nnc(N)[nH]2)cc1`, the inhibition lay in the range of 25 to 31%.

In the case of `N#Cc1cccc(NCc2ccc(O)c3ncccc23)c1`, the inhibition fell in the range of 1 to 5%. Then `COc1cccc(-c2cc(C(=O)O)no2)c1`, with 31 to 35%. As to `O=C(O)c1ccc(CSc2ccc(Cl)cc2)o1`, the inhibition lay in the range of 20 to 28%.

On to `Nc1nnc(SCc2cccc(Cl)c2)[nH]1`, for which the inhibition fell in the range of 1 to 23%. To `O=C(CSc1nnc(-c2ccco2)[nH]1)N1CCCCC1` belongs 1 to 48%; to `O=C(O)c1ccc(COc2ccc(F)cc2)o1`, 10 to 16%; to `NC(=O)CSc1nnc(-c2ccccc2)[nH]1`, 22 to 45%. `O=C(CSc1nnc[nH]1)c1cccc2ccccc12`: the inhibition lay within 1 to 39%.

In the case of `CC(N)c1nnc(-c2ccccc2)o1` (stereo not drawn), the inhibition was in the range of 1 to 32%. As to `Cc1cccn2c(=O)c3cc(C(=O)O)sc3nc12`, the inhibition was in the range of 31 to 36%. For `Nc1nnc(SCc2ccc(F)cc2)[nH]1`, the inhibition fell in the range of 1 to 18%.

Consider `COc1ccc(O)c(C2=NNC(c3ccc(F)cc3)C2)c1` (stereo not drawn), for which the inhibition lay within 26 to 48%. With `Nc1[nH]n(-c2ccccc2)c(=O)c1C1=NCCCCC1`, the inhibition lay in the range of 2 to 35%. To `CCc1nnc(SCC(=O)c2ccccc2)[nH]1` belongs 1 to 40%; to `CCCCCCSc1nnc(N)[nH]1`, 1 to 3%; to `COCc1nc(=O)c2c(C)c(C(=O)O)sc2[nH]1`, 2 to 48%. In the case of `Cc1ccc2nc(-c3ccccn3)c(C(=O)O)cc2c1`, the inhibition fell in the range of 1 to 13%. Turning to `Cc1ccc(OCc2ccc(C(=O)O)o2)cc1`, the inhibition fell in the range of 1 to 22%. To `Cc1n[nH]c(SCC(=O)NCCc2ccccc2)n1` belongs 1 to 18%; to `CN(C)c1cccc(-c2ccc(C(=O)NN)cc2)c1`, 29 to 56%; to `CC(C)(C)c1ccc(OCCSc2nnc(N)[nH]2)cc1`, 25 to 28%.

As for `O=C(O)c1ccc(S(=O)(=O)c2ccccc2)o1`, the inhibition is 18 to 49%. For `CC(C)OC(=O)CSc1nnc(N)[nH]1`, the inhibition was in the range of 23 to 38%. With `C=C(C)Cn1cnc2sc(C(=O)O)c(C)c2c1=O`, the inhibition lay in the range of 8 to 33%. To `Nc1n[nH]c(SCc2ccccc2Cl)n1` belongs 24 to 34%. Regarding `NC(=O)c1ccccc1N`, the inhibition lay within 1 to 33%. For `O=c1cc(CN2CCCCCC2)occ1O`, the inhibition lay in the range of 32 to 44%. As for `COc1ccc(N2C(=O)CCC2=O)cc1S(=O)(=O)Nc1cccc2cccnc12`, the inhibition is 14 to 36%. `O=C(O)c1ccc(CS(=O)(=O)c2ccccc2)o1`: the inhibition fell in the range of 16 to 27%.
